Experiments:
L1210 [1] = assay: Inhibition of RNA synthesis in mouse L1210 cells; type: functional; settings: read-out: ED50 (the source's name)
P388 [2] = assay: In vivo antitumor activity against mouse P388 cells allografted in BDF/CDF mouse assessed as host survival time at 8 mg/kg, ip administered on days 1 to 9 relative to control; type: functional; settings: route intraperitoneal
Outline: (§1)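 P-388 lymphocytic leukemia, 10⁶ cells injected ip into BDF or CDF mice on day 0; drug given ip daily on days 1-9 at the stated dose. Read-out T/C: average survival time of treated mice as percent of untreated controls. Assays run by NCI Drug Research and Development Program.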

[3] = Dissociation constant, pKa of Ar-COOH group of the compound; type: physicochemical
P388 [4] = assay: In vivo antitumor activity against mouse P388 cells allografted in BDF/CDF mouse assessed as host survival time at 0.5 mg/kg, ip administered on days 1 to 9 relative to control; type: functional; settings: route intraperitoneal; outline: as §1
Rattus norvegicus [5] = species on record: Rattus norvegicus; assay: Cardiotoxicity in rat ECG model; settings: in vivo
P388 [6] = assay: In vivo antitumor activity against mouse P388 cells allografted in BDF/CDF mouse assessed as host survival time at 0.25 mg/kg, ip administered on days 1 to 9 relative to control; type: functional; settings: route intraperitoneal; outline: as §1
[7] = Partition coefficient, log P of the compound; type: physicochemical; settings: octanol/water
P388 [8] = assay: In vivo antitumor activity against mouse P388 cells allografted in BDF/CDF mouse assessed as host survival time at 16 mg/kg, ip administered on days 1 to 9 relative to control; type: functional; settings: route intraperitoneal; outline: as §1
P388 [9] = assay: In vivo antitumor activity against mouse P388 cells allografted in BDF/CDF mouse assessed as host survival time at 2 mg/kg, ip administered on days 1 to 9 relative to control; type: functional; settings: route intraperitoneal; outline: as §1
L1210 [10] = assay: Inhibition of DNA synthesis in mouse L1210 cells; type: functional; settings: read-out: ED50 (the source's name)
Calf thymus DNA = assay: Binding affinity to calf thymus DNA assessed as change in melting temperature at 5 uM by spectrophotometer analysis; type: nucleic-acid assay; settings: Bos taurus
Outline: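 Drug dissolved in Me2SO, diluted with buffer, then mixed with calf thymus DNA. Final mix: 0.01 M phosphate pH 7, 5×10^-5 M DNA, 5×10^-6 M drug, 10^-5 M EDTA, 5% Me2SO. Absorbance at 259 nm recorded every 30 s while heating at 18 °C/h. Tm is the midpoint of the corrected curve; the shift is taken against DNA alone.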

P388 [11] = assay: In vivo antitumor activity against mouse P388 cells allografted in BDF/CDF mouse assessed as host survival time at 1 mg/kg, ip administered on days 1 to 9 relative to control; type: functional; settings: route intraperitoneal; outline: as §1
P388 [12] = assay: In vivo antitumor activity against mouse P388 cells allografted in BDF/CDF mouse assessed as host survival time at 4 mg/kg, ip administered on days 1 to 9 relative to control; type: functional; settings: route intraperitoneal; outline: as §1
Rattus norvegicus [13] = species on record: Rattus norvegicus; assay: Cardiotoxicity in rat ECG model relative to adriamycin; settings: in vivo
P388 [14] = assay: In vivo antitumor activity against mouse P388 cells allografted in BDF/CDF mouse assessed as host survival time at 0.125 mg/kg, ip administered on days 1 to 9 relative to control; type: functional; settings: route intraperitoneal; outline: as §1
[15] = Half life in 0.01 M phosphate buffer at 10 uM at pH 7.4 at 50 degC; type: physicochemical
Outline: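 Drug at 1×10^-5 M in 0.01 M phosphate, pH 7.4, 50 °C, no DNA. Absorbance followed continuously for 3 h at a drug-specific wavelength (345 or 259 nm). Buffer baseline subtracted. Data fit to A = ΣA0 + c·e^(-kt), with ΣA0 the absorbance of daunorubicin plus the […], and t1/2 derived from the fit.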

SMILES	EC50 (L1210 [1])	T/C (P388 [2])	pKa [3]	T/C (P388 [4])	MCCD (Rattus norvegicus [5])	T/C (P388 [6])	logP [7]	T/C (P388 [8])	T/C (P388 [9])	EC50 (L1210 [10])	ΔTm (Calf thymus DNA)	T/C (P388 [11])	T/C (P388 [12])	Ratio (Rattus norvegicus [13])	T/C (P388 [14])	half-life at 10 µM [15]
COc1cccc2c1C(=O)c1c(O)c3c(c(O)c1C2=O)C[C@@](O)(/C(CO)=N/NC(=O)c1ccccc1)C[C@@H]3O[C@H]1C[C@H](N)[C@H](O)[C@H](C)O1.Cl	8800 nM	201%	4.19	126%	32 mg/kg	99%	0.52	128%	154%	14000 nM	8.9 °C	154%	172%	2.4	103%	–
COc1cccc2c1C(=O)c1c(O)c3c(c(O)c1C2=O)C[C@@](O)(/C(C)=N/NC(=O)c1ccc(N(C)C)cc1)C[C@@H]3O[C@H]1C[C@H](N)[C@H](O)[C@H](C)O1.Cl	2500 nM	136%	4.97	154%	12 mg/kg	111%	1.22	89%	181%	2600 nM	10.7 °C	154%	172%	0.8	94%	9.23 h
COc1cccc2c1C(=O)c1c(O)c3c(c(O)c1C2=O)C[C@@](O)(/C(C)=N/NC(=O)c1ccccc1)C[C@@H]3O[C@H]1C[C@H](N)[C@H](O)[C@H](C)O1.Cl [ZORUBICIN HYDROCHLORIDE]	1200 nM	164%	4.19	140%	24 mg/kg	133%	1.04	112%	170%	2200 nM	11.7 °C	152%	192%	1.8	–	5.4 h
COc1cccc2c1C(=O)c1c(O)c3c(c(O)c1C2=O)C[C@@](O)(/C(CO)=N/NC(=O)c1ccc(Cl)c(Cl)c1)C[C@@H]3O[C@H]1C[C@H](N)[C@H](O)[C@H](C)O1.Cl	3600 nM	109%	3.62	143%	20 mg/kg	125%	1.94	72%	154%	6600 nM	5.3 °C	172%	202%	1.4	116%	–
COc1cccc2c1C(=O)c1c(O)c3c(c(O)c1C2=O)C[C@@](O)(C(C)=O)C[C@@H]3O[C@H]1C[C@H](N)[C@H](O)[C@H](C)O1 [DAUNORUBICIN]	230 nM	–	–	167%	14 mg/kg	152%	0.82	–	112%	480 nM	–	162%	83%	1.3	–	–
COc1cccc2c1C(=O)c1c(O)c3c(c(O)c1C2=O)C[C@@](O)(/C(C)=N/NC(=O)c1ccc(-c2ccccc2)cc1)C[C@@H]3O[C@H]1C[C@H](N)[C@H](O)[C@H](C)O1.Cl	1000 nM	98%	3.97	138%	40 mg/kg	134%	3	63%	163%	1900 nM	10.3 °C	157%	190%	2.8	107%	–
COc1cccc2c1C(=O)c1c(O)c3c(c(O)c1C2=O)C[C@@](O)(/C(C)=N/NC(=O)c1ccc(O)cc1)C[C@@H]3O[C@H]1C[C@H](N)[C@H](O)[C@H](C)O1.Cl	1900 nM	181%	4.52	157%	20 mg/kg	111%	0.37	111%	160%	3600 nM	11.5 °C	145%	161%	1.5	115%	–
COc1cccc2c1C(=O)c1c(O)c3c(c(O)c1C2=O)C[C@@](O)(C(=O)CO)C[C@@H]3O[C@H]1C[C@H](N)[C@H](O)[C@H](C)O1.Cl [DOXORUBICIN HYDROCHLORIDE]	670 nM	–	–	187%	11 mg/kg	170%	0.3	–	149%	1500 nM	13.4 °C	193%	77%	1	–	–
CCCCOc1ccc(C(=O)N/N=C(\C)[C@]2(O)Cc3c(O)c4c(c(O)c3[C@@H](O[C@H]3C[C@H](N)[C@H](O)[C@H](C)O3)C2)C(=O)c2c(OC)cccc2C4=O)cc1.Cl	1400 nM	72%	4.23	151%	>= 48 mg kg-1	143%	2.65	54%	179%	3200 nM	10.2 °C	152%	127%	>= 3.4	115%	–
COc1cccc2c1C(=O)c1c(O)c3c(c(O)c1C2=O)C[C@@](O)(/C(C)=N/NC(=O)c1ccc(Cl)c(Cl)c1)C[C@@H]3O[C@H]1C[C@H](N)[C@H](O)[C@H](C)O1.Cl	1700 nM	81%	3.62	157%	40 mg/kg	137%	2.46	54%	175%	2100 nM	11 °C	166%	163%	2.8	117%	–
COc1ccc(C(=O)N/N=C(\C)[C@]2(O)Cc3c(O)c4c(c(O)c3[C@@H](O[C@H]3C[C@H](N)[C@H](O)[C@H](C)O3)C2)C(=O)c2c(OC)cccc2C4=O)cc1.Cl	1600 nM	183%	4.47	136%	24 mg/kg	129%	1.02	59%	174%	3100 nM	10.9 °C	158%	211%	1.8	119%	–
CCc1ccc(C(=O)N/N=C(\C)[C@]2(O)Cc3c(O)c4c(c(O)c3[C@@H](O[C@H]3C[C@H](N)[C@H](O)[C@H](C)O3)C2)C(=O)c2c(OC)cccc2C4=O)cc1.Cl	1100 nM	93%	4.35	148%	20 mg/kg	139%	2.06	68%	175%	2600 nM	10.5 °C	154%	175%	1.5	111%	–
COc1cccc2c1C(=O)c1c(O)c3c(c(O)c1C2=O)C[C@@](O)(/C(C)=N/NC(=O)c1cccc([N+](=O)[O-])c1)C[C@@H]3O[C@H]1C[C@H](N)[C@H](O)[C@H](C)O1.Cl	2300 nM	202%	3.46	130%	32 mg/kg	130%	0.76	72%	172%	3200 nM	10.5 °C	146%	190%	2.3	125%	–

From ChEMBL document CHEMBL3244385, “Antitumor anthracycline antibiotics. Structure-activity and structure-cardiotoxicity relationships of rubidazone analogues” (J Med Chem, 1978)
